In ChEMBL document CHEMBL2331350, “Conjugation to 4-aminoquinoline improves the anti-trypanosomal activity of Deferiprone-type iron chelators” (Bioorg Med Chem, 2013):
The source made the active and inactive calls. The rule behind the calls is not given here.

How the values were obtained:
[1] = test system: Plasmodium falciparum; assay: Antimalarial activity against Plasmodium falciparum ITG2G1; type: functional
[2] = Cytotoxicity against human K562 cells; type: cell-based
[3] = Cytotoxicity against human HL60 cells by alamar blue assay; type: cell-based, HL-60
Outline: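 HL-60 cells in RPMI 1640 with 2 mM L-glutamine and 16.7% FBS at 37 °C, 5% CO2, seeded at 10⁵ cells/mL. Viability with Alamar Blue read as in the T. brucei assay (570 nm, reference 630 nm); GI50.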

[4] = test system: Trypanosoma brucei; assay: Antitrypanosomal activity against Trypanosoma brucei TC211 after 24 hrs by alamar blue assay; type: functional; settings: TC211, 24 h
Outline: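 Bloodstream T. brucei TC211 in Baltz medium with 16.7% heat-inactivated FBS, seeded at 10⁴ cells/mL with compounds in DMSO (final 0.5%; DMSO-only controls). Alamar Blue added after 24 h, then 48 h incubation; absorbance 570 nm, reference 630 nm. Melarsoprol positive control; GI50 with 95% CI.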

[5] = test system: Trypanosoma brucei; assay: Iron cheating activity in Trypanosoma brucei bloodstream forms assessed as increase in fluorescein-labeled transferrin at 25 uM in presence of 16.7% heat inactivated FBS after 24 hrs by flow cytometry relative to untreated control; type: functional
Outline: (§1)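 Bloodstream T. brucei (5 × 10⁵/mL) exposed 24 h in Baltz medium/16.7% heat-inactivated FBS to 50 µM chelator, 25 µM DFO or DMSO control. Washed cells then given 50 µg/mL fluorescein-transferrin in Baltz/2% BSA for 2 h, washed, fixed in 2% formaldehyde/0.05% glutaraldehyde, analysed by flow cytometry.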

[6] = Iron cheating activity assessed as pFe3+ value at pH 7.45 by spectrophotometry; type: functional
Outline: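 Automated spectrophotometric titration at 25 °C, 0.1 M KCl, pH 2–12 in 0.1-unit steps, 5 min equilibration for stability constants, 50 mm cuvette; […], total iron 1 mM; data fitted with pHab; pFe³⁺ defined at 10⁻⁶ M metal and 10⁻⁵ M ligand.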

[7] = test system: Leishmania infantum; assay: Antileishmanial activity against Leishmania infantum MHOM/BR/1972/LD promastigotes after 48 hrs by MTT assay; type: functional
[8] = test system: Trypanosoma cruzi; assay: Antitrypanosomal activity against Trypanosoma cruzi trypomastigotes after 24 hrs by MTT assay relative to Chloroquine; type: functional
[9] = Selectivity index, ratio of GI50 for human HL60 cells to GI50 for Trypanosoma brucei TC211; type: toxicity, cell-based, HL-60; settings: read-out: RatioGI50
[10] = Selectivity index, ratio of GI50 for human HL60 cells to GI50 for Trypanosoma cruzi trypomastigotes; type: toxicity, cell-based, HL-60; settings: read-out: RatioGI50
[11] = Selectivity index, ratio of GI50 for human K562 cells to GI50 for Plasmodium falciparum ITG2G1; type: toxicity, cell-based; settings: read-out: RatioGI50
[12] = test system: Trypanosoma cruzi; assay: Antitrypanosomal activity against Trypanosoma cruzi trypomastigotes after 24 hrs by MTT assay relative to Deferiprone; type: functional
[13] = Selectivity index, ratio of GI50 for human HL60 cells to GI50 for Leishmania infantum MHOM/BR/1972/LD promastigotes; type: toxicity, cell-based, HL-60; settings: read-out: RatioGI50
[14] = test system: Leishmania infantum; assay: Antileishmanial activity against Leishmania infantum MHOM/BR/1972/LD intracellular amastigotes at 60 uM after 120 hrs by light microscopy
[15] = test system: Trypanosoma cruzi; assay: Antitrypanosomal activity against Trypanosoma cruzi trypomastigotes after 24 hrs by MTT assay; type: functional
Outline: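 T. cruzi trypomastigotes counted by hemocytometer, seeded at 1 × 10⁶ per well; compounds up to 100 µM for 24 h at 37 °C, 5% CO2. Viability from MTT conversion to formazan. Benznidazole positive control; GI50 with 95% CI.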

[16] = Lipophilicity, log P of the compound; type: physicochemical; settings: octanol/water
[17] = test system: Trypanosoma brucei; assay: Antitrypanosomal activity against Trypanosoma brucei TC211 after 24 hrs by alamar blue assay relative to Deferiprone; type: functional
[18] = test system: Trypanosoma brucei; assay: Antitrypanosomal activity against Trypanosoma brucei TC211 after 24 hrs by alamar blue assay relative to Chloroquine; type: functional
[19] = test system: Trypanosoma brucei; assay: Antitrypanosomal activity against Trypanosoma brucei TC211 after 24 hrs in presence of FeCl3 by alamar blue assay; type: functional, organism-based
[20] = test system: Trypanosoma brucei; assay: Iron cheating activity in Trypanosoma brucei bloodstream forms assessed as increase in fluorescein-labeled transferrin at 50 uM in presence of 16.7% heat inactivated FBS after 24 hrs by flow cytometry relative to untreated control; type: functional; outline: as §1

CC(=O)N(O)CCCCCNC(=O)CCC(=O)N(O)CCCCCNC(=O)CCC(=O)N(O)CCCCCN [DEFEROXAMINE]
GI50 [1]: 28 µM | GI50 [2]: 33.1 µM | GI50 [3]: 18.4 µM | GI50 [4]: 2.9 µM | fold change (FC) [5]: 2 | Activity [6]: 26.6 | GI50 [7]: 150 µM

Cc1c(O)c(=O)ccn1CCCCNc1ccnc2cc(Cl)ccc12
GI50 [1]: 2.4 µM | Ratio [8]: 4 | GI50 [2]: 38.2 µM | selectivity ratio [9]: 13 | selectivity ratio [10]: 8 | selectivity ratio [11]: 16 | Ratio [12]: >15 | GI50 [3]: 50.3 µM | selectivity ratio [13]: 2 | Activity [14]: inactive | GI50 [4]: 3.8 µM | GI50 [15]: 6.5 µM | logP [16]: 1.4 | Ratio [17]: >25 | Ratio [18]: 4 | GI50 [7]: 27.1 µM

C[C@@H]1[C@H](O)[C@@H](C)/C=C/C=C/C=C/C=C/C=C/C=C/C=C/[C@H](O[C@@H]2O[C@H](C)[C@@H](O)[C@H](N)[C@@H]2O)C[C@@H]2O[C@](O)(C[C@@H](O)C[C@@H](O)[C@H](O)CC[C@@H](O)C[C@@H](O)CC(=O)O[C@H]1C)C[C@H](O)[C@H]2C(=O)O [AMPHOTERICIN B]
GI50 [7]: 0.17 µM

Cc1cc(NC(=O)CCCn2ccc(=O)c(O)c2C)c2ccccc2n1
GI50 [1]: 6 µM | GI50 [2]: 128 µM | selectivity ratio [11]: 21 | logP [16]: 1.28

NCCCCNc1ccnc2cc(Cl)ccc12
GI50 [3]: > 100 µM | GI50 [4]: 15.8 µM | GI50 [15]: 46.3 µM | GI50 [7]: 42.4 µM

Cc1cc(NCCCCn2ccc(=O)c(O)c2C)c2ccccc2n1
GI50 [1]: 9 µM | GI50 [2]: 204 µM | selectivity ratio [11]: 23 | logP [16]: -0.48 | Activity [6]: 21.1

CCCCCCCCCCn1ccc(=O)c(O)c1C
selectivity ratio [9]: 5 | selectivity ratio [10]: 8 | GI50 [3]: 6.3 µM | selectivity ratio [13]: 9 | GI50 [4]: 1.4 µM | GI50 [15]: 0.8 µM | GI50 [7]: 0.7 µM

Cc1c(O)c(=O)ccn1C [DEFERIPRONE]
GI50 [1]: 67 µM | GI50 [3]: > 100 µM | GI50 [4]: > 100 µM | GI50 [15]: > 100 µM | Activity [6]: 19.3 | GI50 [7]: > 100 µM

Cc1c(O)c(=O)ccn1CCNc1ccnc2cc(Cl)ccc12
GI50 [1]: 7 µM | GI50 [2]: 182 µM | selectivity ratio [11]: 26 | logP [16]: 1.08

Cc1c(O)c(=O)ccn1CCCNc1ccnc2cc(Cl)ccc12
logP [16]: 1.32

O=C(Cn1ccnc1[N+](=O)[O-])NCc1ccccc1 [BENZNIDAZOLE]
GI50 [15]: 441 µM

Cc1c(O)c(=O)ccn1CCCCNc1ccnc2ccccc12
GI50 [1]: 1.6 µM | GI50 [2]: 27.1 µM | selectivity ratio [9]: > 13 | selectivity ratio [11]: 17 | GI50 [3]: > 100 µM | Activity [19]: inactive | GI50 [4]: 7.6 µM | fold change (FC) [20]: 1.6 | GI50 [15]: > 100 µM | logP [16]: 1.25 | GI50 [7]: > 100 µM

CCCCCCCCn1ccc(=O)c(O)c1C
selectivity ratio [9]: 3 | selectivity ratio [10]: 4 | GI50 [3]: 11.2 µM | selectivity ratio [13]: 4 | GI50 [4]: 3.6 µM | GI50 [15]: 3 µM | GI50 [7]: 3.2 µM

Cc1c(O)c(=O)ccn1CCN
GI50 [3]: 111 µM | GI50 [4]: > 100 µM | GI50 [15]: > 100 µM | GI50 [7]: > 100 µM

CCN(CC)CCCC(C)Nc1ccnc2cc(Cl)ccc12 (configuration not stated) [CHLOROQUINE]
GI50 [4]: 15.6 µM | GI50 [15]: 22.2 µM | GI50 [7]: 3.7 µM

Nc1nc(N)nc(Nc2ccc([As]3SCC(CO)S3)cc2)n1 (configuration not stated) [MELARSOPROL]
GI50 [4]: 0.0038 µM
